Source: PubChem BioAssay (Sanford-Burnham Center for Chemical Genomics)
Rows were chosen to be rich in hits. Some 1.9% of all compounds tested hit in one or more screens of this group.
SUMO1-SIM PPI: alters human SUMO1 binding to SIM partners; P63165; AID 602429; SUMO1 binding to a labelled peptide, TR-FRET, 1 h; actives 0.33% (n = 360,000); inhibition, % at 20 µM; in the data active means inhibition above about 37%
Target sequence (P63165 whole entry, looked up): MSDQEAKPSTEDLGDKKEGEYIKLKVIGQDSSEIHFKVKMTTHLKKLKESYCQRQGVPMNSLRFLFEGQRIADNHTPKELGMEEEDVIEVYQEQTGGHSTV
DNMT1 block: DNMT1 (human) enzyme inhibition; P26358; DNMT1 molecular beacon, Hinp1I cleavage, fluorescence; inhibition (reported as % activation of signal), % at 10 µM; actives 0.83% (n = 360,000); AID 588458; in the data active means inhibition above about 50%
CSN deneddyl inh: CSN deneddylation inhibition. AID 651999. Purified CSN, SCF-Nedd8-OG deneddylation, fluorescence polarization. Q92905. actives 0.38% (n = 360,000). inhibition, % at 12.5 µM;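 active means pattern-corrected inhibition above about 35%, with an unprinted fluorescence ratio check between 0.5 and 1.5, limit read from the data, passing the limit was not always enough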
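assay system = purified human Csn5 enzyme expressed in HEK293T cells | amount = 0.24 nM enzyme | buffer or medium = Tris/NaCl/DTT buffer, pH 7.5 | reagent = 10 nM SCFSkp2-Nedd8OG | compound = one concentration, 12.5 µM, 0.25% DMSO | times = 90 min reaction at room temperature | signal = FP | read-out basis = % inhibition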
LMPTP inh: LMPTP (human) inhibition; recombinant LMPTP-A, OMFP fluorogenic substrate, fluorescence intensity; inhibition, % at 20 µM; actives 0.22% (n = 360,000); AID 651560;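 active means compounds that cut the enzyme signal by at least half of the control window in the single-dose screen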
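test system = LMPTP-A | amount = 0.625 nM LMPTP-A final | reagent = fluorogenic phosphatase substrate OMFP at 400 µM final | incubation = 50 min at room temperature | benchmarks = no-enzyme low control, uninhibited high control | medium = Bis-Tris pH 6.0, DTT, detergent | signal = fluorescence intensity of OMFP turnover product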
STEP inh: inhibitors of human striatal-enriched phosphatase STEP. P54829. AID 588621. actives 0.25% (n = 360,000). inhibition, % at 20 µM. recombinant STEP, OMFP fluorogenic substrate, fluorescence;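 active means inhibition at 20 µM, scaled per plate between control wells, above about 37%, limit read from the data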
Target sequence (P54829 whole entry, looked up): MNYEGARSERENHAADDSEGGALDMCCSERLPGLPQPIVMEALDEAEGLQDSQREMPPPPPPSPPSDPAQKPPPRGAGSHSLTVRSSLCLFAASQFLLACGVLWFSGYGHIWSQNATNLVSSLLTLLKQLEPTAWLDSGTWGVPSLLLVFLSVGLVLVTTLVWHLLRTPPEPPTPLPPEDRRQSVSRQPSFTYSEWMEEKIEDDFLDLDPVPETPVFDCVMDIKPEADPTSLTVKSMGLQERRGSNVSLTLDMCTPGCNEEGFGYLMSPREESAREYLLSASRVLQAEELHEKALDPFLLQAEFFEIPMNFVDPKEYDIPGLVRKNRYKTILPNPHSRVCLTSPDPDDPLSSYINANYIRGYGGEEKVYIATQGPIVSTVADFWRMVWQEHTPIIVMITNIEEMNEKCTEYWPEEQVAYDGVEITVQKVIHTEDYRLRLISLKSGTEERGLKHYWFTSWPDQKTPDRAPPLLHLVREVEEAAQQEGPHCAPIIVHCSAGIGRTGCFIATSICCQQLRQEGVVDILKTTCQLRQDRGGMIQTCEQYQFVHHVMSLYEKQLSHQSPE
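System: STEP phosphatase, cell-free reaction; Buffer or medium: Bis-Tris pH 6.0 buffer with DTT, detergent; Incubation: 20 min at room temperature, dark; Measured by: fluorescence, 480/540 nm.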
Scp1 inh: inhibitors of human Scp-1 phosphatase. Q9GZU7. Recombinant Scp1, phosphopeptide, malachite green phosphate absorbance. inhibition, % at 20 µM. actives 0.88% (n = 340,000). AID 493091;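 active means inhibition above about 50% at 20 µM, limit read from the data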
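System: truncated SCP-1 phosphatase (76-261aa); medium: Tris acetate buffer pH 5.5 with MgCl2 and Tween-20; incubation: 45 min room-temperature reaction, 5 min colour, 30 min stabiliser; compound: single 20 µM dose, 1% DMSO; reagent: Phosphorylated 17-residue peptide substrate; read-out: % inhibition at 20 µM; technique: colorimetric free-phosphate detection, absorbance 630 nm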
A number is an active result; 0 = inactive; - = no result given; + = active, no number; ! = not confirmed by another sample.

SMILES	SUMO1-SIM PPI	DNMT1 block	CSN deneddyl inh	LMPTP inh	STEP inh	Scp1 inh
CC(=O)Nc1ccc(S(=O)(=O)N2CCN(c3nc(NC4CCCC4)c4ccccc4n3)CC2)cc1	0	0	0	63.0	0	0
Cc1ccnc(NC(c2cccnc2)c2ccc3cccnc3c2O)c1 (stereo not drawn)	0	0	0	53.9	0	0
CCOc1ccccc1-c1c2cc(O)c(=O)cc-2oc2cc(O)c(O)cc12	0	+	0	65.8	0	0
O=C(O)CSCC(=O)N1CCN(S(=O)(=O)c2cc(Cl)cc(Cl)c2)CC1	0	0	0	0	0	0
Cc1ccc(NC(=O)COC(=O)c2ccc(S(=O)(=O)NCc3ccco3)cc2)cc1	0	0	0	0	0	0
COCCSc1nc2c(c(=O)[nH]c(=O)n2C)n1CCCc1ccccc1	0	0	0	0	0	0
O=S(=O)(c1cnc[nH]1)N1CCc2ccccc21	0	0	73	0	0	0
C[C@H]1CCCCO[C@H](CN(C)S(=O)(=O)c2cn(C)cn2)[C@@H](C)CN([C@@H](C)CO)C(=O)c2cc(NS(=O)(=O)c3ccccc3)ccc2O1	0	0	0	0	0	-
COc1ccc(S(=O)(=O)N(C)C[C@H]2Oc3cc(Br)ccc3S(=O)(=O)N([C@H](C)CO)C[C@H]2C)cc1	0	0	0	0	0	-
CCC(CC)c1nnc(NC(=O)c2cc([N+](=O)[O-])ccc2N2CCCCC2)s1	0	0	47.2	0	0	0
OC(CNCC(c1ccco1)N1CCCCC1)c1ccccc1 (stereo not drawn)	0	0	0	0	0	0
O=C(c1ccc(Br)cc1)N1CCN(Cc2ccccc2)CC1	0	0	0	0	0	0
O=C(O)CCCNc1cc(N2CCN(C(=O)c3ccco3)CC2)c2noc3c2c1C(=O)c1ccccc1-3	54	0	0	0	45	78
O=C1c2ccccc2NC(c2cccc(Cl)c2)N1N=C1CCCCCC1 (stereo not drawn)	0	0	57	0	0	0
Nc1nc(N)c(Cc2ccc(Cl)cc2Cl)c(N)n1	0	0	0	63.6	0	0
O=C(O)c1ccc(NC2=C/C(=N/S(=O)(=O)c3cccs3)c3ccccc3C2=O)cc1	65.3	97.2	0	0	0	-
CCCC[n+]1ccn(-c2nc3ccccc3nc2[N-]S(=O)(=O)c2ccc(Br)cc2)c1	0	0	41	0	0	0
Cc1nnsc1SCCNC(=O)c1c(F)cccc1F	0	0	0	0	0	0
CSc1nnnn1CCn1nnnc1SC	0	0	51.2	0	0	0
O=C(/C=C/c1cn(-c2ccccc2)nc1-c1cccc(Cl)c1)N1CCN(c2ccccn2)CC1	0	0	153.4	0	0	0
COc1ccc(C(CNC(=O)Nc2ccc(Cl)cc2)N2CCN(C)CC2)cc1 (stereo not drawn)	0	0	0	0	0	0
Nc1ccc2c(c1)C/C(=C/c1ccco1)C2=O	40	88	0	67	0	73
COc1ccc(NC(=O)CN(c2ccccc2)S(=O)(=O)N(C)C)cc1Cl	0	0	0	0	0	0
Cc1ccc(C(=O)C2=C(O)C(=O)N(CC3CCCO3)C2c2ccccc2F)o1 (stereo not drawn)	0	0	0	0	0	0
OCCN(CCO)c1cc2c3ccccc3ccc2c2ccccc12	0	0	45	0	0	0
SMILES	SUMO1-SIM PPI	DNMT1 block	CSN deneddyl inh	LMPTP inh	STEP inh	Scp1 inh
CCOC(=O)/C(=C\C=C1/Sc2cc(OCC)c(OCC)cc2N1CC)C(C)=O	0	93	0	0	0	0
Cc1cc([N+](=O)[O-])cnc1NC(C)c1ccccc1 (stereo not drawn)	0	0	0	0	0	0
O=c1cc2oc3cc(O)c(O)cc3c(-c3ccccc3O)c-2cc1O	0	110.2	0	66.5	0	0
Cc1ccc(Nc2nc(C)cc(C)n2)c(Br)c1	0	0	0	0	0	0
C#CCOCCOCCOCCNc1nc(N2CCN(C(=O)[C@H](CCCCN)n3cc(CN)nn3)CC2)nc(N2CCN(C(=O)[C@H](CCCCN)n3cc(CN)nn3)CC2)n1	0	0	38.8	0	0	0
Cn1c(=O)n(C/C=C/c2ccccc2)c(=O)c2c1nc1n2CCCN1c1ccc(F)cc1	0	0	0	0	0	0
CCN(CC)CC(O)c1ccc2ccc3ccc(O)cc3c2c1 (stereo not drawn)	0	0	0	0	0	0
CC(C)CS(=O)(=O)C1=NN2C(=N)/C(=C\c3ccc(OC(=O)c4ccco4)cc3)C(=O)N=C2S1	0	0	0	0	0	68.8
CCCCCCCCCCCCCCC[C@@H](O)[C@@H](N)CO	0	0	84	0	0	0
N#Cc1ccsc1NC(=O)c1cccc(-n2cnnn2)c1	0	0	38.0	0	0	0
COc1ccc(/C=C(\NC(=O)c2ccccc2)C(=O)NCCN2CCOCC2)cc1	0	0	0	0	0	0
O=C1c2ccccc2-c2onc3c(N4CCN(CCO)CC4)cc(N4CCN(C(=O)c5ccco5)CC4)c1c23	56	0	0	0	0	0
O=C1CC(c2ccc(O)c(O)c2)Oc2c1ccc(O)c2O (stereo not drawn)	0	0	0	60	0	53
Cc1ccc(OC2CCN(C(=O)[C@H]3O[C@@H](n4cnc5c(N)ncnc54)[C@H](O)[C@@H]3O)CC2)cc1	0	0	0	0	0	-
CCOc1cc(/C=C2\C(=N)N3N=C(C)SC3=NC2=O)ccc1OCCOc1cccc(OC)c1	0	0	0	0	0	0
O=C(O)CCc1ccc(-c2ccccc2)n1CC(=O)O	0	0	0	0	0	0
CCCCCCCCN1N=N[C@H]2[C@H]1[C@@H]1C[C@H]2N(C(=O)OC(C)(C)C)O1	0	0	0	0	0	0
CCOc1cc(CNc2nn[nH]n2)ccc1OCC(=O)NC(C)(C)C	0	0	0	0	0	0
CN1CCN(CC(C)(C)NS(=O)(=O)c2ccc(Cl)cc2)CC1	0	0	0	0	0	0
Cc1nc2ccccc2c(=O)n1/N=C/c1ccccc1O	0	0	0	0	0	0
CN1CCC(N2CCN(C3CN(C4CCCC4)S(=O)(=O)C3)CC2)CC1 (stereo not drawn)	0	0	143.8	0	0	-
CN(CCCC(=O)O)c1ccc(N=Nc2ccc([N+](=O)[O-])cc2)cc1	0	0	0	77.2	99.1	110.5
O=C(Nc1ccn(Cc2ccc(Cl)cc2)n1)c1ccc2c(c1)OCO2	40	0	0	0	0	0
